Measured values published in ChEMBL document CHEMBL3997787, “New pyridazinone-4-carboxamides as new cannabinoid receptor type-2 inverse agonists: Synthesis, pharmacological data and molecular docking” (Eur J Med Chem, 2017).

Columns and labels:
[1] = molecular target: T1, Cannabinoid receptor 2 (Homo sapiens, UniProt P34972); experiment: Displacement of [3H]CP55940 from human CB2 receptor expressed in HEK293 EBNA cell membranes at 4 uM after 90 mins by liquid scintillation and luminescence counting method relative to control
Summary of the method: (§1)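 Single-concentration screen (4 µM) on transfected-cell membranes with human CB1R (about 8 µg/well, 0.1 nM [³H]CP,55-940, pH 7.4 Tris/MgCl₂/EDTA/0.5 mg/mL BSA) or CB2R (1.33 µg/well, 0.15 nM radioligand, pH 7.5 Tris/MgCl₂/EGTA/1 mg/mL BSA). Incubated 90 min at 30 °C. Nonspecific binding defined with 10 µM WIN 55,212-2; 100% binding taken without compound. Filtered through PEI-soaked GF/C filters and counted.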

[2] = organism: Homo sapiens; experiment: Selectivity ratio of Ki for human CB1 receptor to Ki for human CB2 receptor
[3] = molecular target: T2, Cannabinoid receptor 1 (Homo sapiens, UniProt P21554); experiment: Displacement of [3H]CP55940 from human CB1 receptor expressed in HEK293 EBNA cell membranes at 4 uM after 90 mins by liquid scintillation and luminescence counting method relative to control; summary of the method: as §1
[4] = molecular target: T2, Cannabinoid receptor 1; experiment: Displacement of [3H]CP55940 from human CB1 receptor expressed in HEK293 EBNA cell membranes after 90 mins by liquid scintillation and luminescence counting method
[5] = molecular target: T1, Cannabinoid receptor 2; experiment: Displacement of [3H]CP55940 from human CB2 receptor expressed in HEK293 EBNA cell membranes after 90 mins by liquid scintillation and luminescence counting method
[6] = molecular target: T1, Cannabinoid receptor 2; experiment: Inverse agonist activity at human CB2 receptor expressed in HEK293 EBNA cell membranes after 30 mins by [35S]-GTPgammaS binding assay; type: functional
Summary of the method: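 Saponin-permeabilized CB2R membranes (5 µg/well) with 0.3 nM [35S]-GTPγS and 10 µM GDP in 20 mM HEPES, 100 mM NaCl, 10 mM MgCl₂, pH 7.4. Compounds at 10⁻¹² to 10⁻⁵ M, 30 min at 30 °C; nonspecific signal with 10 µM GTPγS. Filtered, washed with 10 mM sodium phosphate and counted. IC50 and Emax from curve fitting, mean ± SEM of at least three triplicate experiments.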

T2 sequence (P21554 whole entry): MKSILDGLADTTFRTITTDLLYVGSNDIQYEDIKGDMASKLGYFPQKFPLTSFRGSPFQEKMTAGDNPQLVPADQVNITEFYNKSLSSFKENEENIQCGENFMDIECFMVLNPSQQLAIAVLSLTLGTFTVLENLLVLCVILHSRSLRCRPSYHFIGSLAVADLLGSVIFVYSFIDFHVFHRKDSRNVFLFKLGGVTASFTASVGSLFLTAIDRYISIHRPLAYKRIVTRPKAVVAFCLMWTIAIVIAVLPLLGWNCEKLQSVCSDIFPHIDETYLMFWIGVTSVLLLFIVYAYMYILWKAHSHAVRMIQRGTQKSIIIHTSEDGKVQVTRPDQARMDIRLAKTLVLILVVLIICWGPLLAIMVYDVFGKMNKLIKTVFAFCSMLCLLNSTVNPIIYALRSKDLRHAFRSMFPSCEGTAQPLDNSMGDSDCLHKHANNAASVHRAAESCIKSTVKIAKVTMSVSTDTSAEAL
T1 sequence (P34972 whole entry): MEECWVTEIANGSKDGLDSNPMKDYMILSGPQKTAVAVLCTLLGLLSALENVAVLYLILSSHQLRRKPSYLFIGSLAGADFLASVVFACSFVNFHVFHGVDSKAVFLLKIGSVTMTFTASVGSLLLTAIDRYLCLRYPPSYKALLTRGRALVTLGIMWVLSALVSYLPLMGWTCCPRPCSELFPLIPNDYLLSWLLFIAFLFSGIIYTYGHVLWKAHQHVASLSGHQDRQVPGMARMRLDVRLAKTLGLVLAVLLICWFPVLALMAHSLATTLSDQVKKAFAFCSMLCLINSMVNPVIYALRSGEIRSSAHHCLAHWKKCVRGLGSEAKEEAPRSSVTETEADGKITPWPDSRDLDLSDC

| SMILES | inhibition [1] [%] | Ratio Ki [2] | inhibition [3] [%] | Ki ([4]; read-out: Ki) [nM] | Ki ([5]; read-out: Ki) [nM] | Emax [6] [%] | IC50 [6] [nM] | Ki ([4]; hek293) | Ki ([5]; hek293) |
| --- | --- | --- | --- | --- | --- | --- | --- | --- | --- |
| Cc1cc(-c2cc(C(=O)NCCN3CCOCC3)c(=O)n(Cc3ccc(F)cc3)n2)ccc1Cl | > 70 | > 12.9 | > 70 | > 4000 | 311 | – | – | – | – |
| O=C(NC1CCCCCC1)c1c2c(nn(Cc3ccc(F)cc3)c1=O)-c1ccccc1C2 | > 70 | – | > 70 | > 4000 | > 4000 | – | – | – | – |
| C[C@H]1CC[C@@H](NC(=O)c2cc(-c3ccccc3)nn(Cc3ccc(F)cc3)c2=O)CC1 | > 70 | 20 | > 70 | 115 | 5.7 | -65.7 | 35.2 | – | – |
| C[C@H]1CC[C@H](NC(=O)c2cc(-c3ccccc3)nn(Cc3ccc(F)cc3)c2=O)CC1 | > 70 | 5 | > 70 | 322 | 66 | – | – | – | – |
| Cc1cc(-c2cc(C(=O)N[C@@H]3C(C)(C)[C@@H]4CC[C@@]3(C)C4)c(=O)n(Cc3ccc(F)cc3)n2)ccc1Cl | > 70 | > 1540 | > 70 | > 4000 | 2.6 | -58.7 | 51.2 | – | – |
| Cc1ccc(Cn2nc(-c3ccc(Cl)c(C)c3)cc(C(=O)NC3CCCCCC3)c2=O)cc1 | – | – | – | – | – | – | – | Nd(Insoluble) | Nd(Insoluble) |
| Cc1ccc(Cn2nc(C(=O)N[C@@H]3C(C)(C)[C@@H]4CC[C@@]3(C)C4)cc2-c2ccc(Cl)c(C)c2)cc1 | – | – | – | – | – | -63.2 | – | – | – |
| Cc1cc(-c2cc(C(=O)NC3CCCCCC3)c(=O)n(Cc3ccc(F)cc3)n2)ccc1Cl | > 70 | > 816 | > 70 | > 4000 | 4.9 | – | – | – | – |
| Cc1cc(-c2cc(C(=O)N[C@H]3CC[C@@H](C)CC3)c(=O)n(Cc3ccc(F)cc3)n2)ccc1Cl | > 70 | > 2000 | > 70 | > 4000 | 2 | -43.8 | 20.7 | – | – |
| Cc1cc(-c2cc(C(=O)NC3CCCCC3)c(=O)n(Cc3ccc(F)cc3)n2)ccc1Cl | > 70 | > 851 | > 70 | > 4000 | 4.7 | -60.7 | 25.3 | – | – |
| O=C(NC1CCCCC1)c1cc(-c2ccccc2)nn(Cc2ccc(F)cc2)c1=O | > 70 | 11 | > 70 | 467 | 44 | – | – | – | – |
| O=C(NC12CC3CC(CC(C3)C1)C2)c1cc(-c2ccccc2)nn(Cc2ccc(F)cc2)c1=O | – | – | – | – | – | – | – | Nd(Insoluble) | Nd(Insoluble) |
| Cc1ccc(Cn2nc(-c3ccc(Cl)c(C)c3)cc(C(=O)NC3CCCCC3)c2=O)cc1 | > 70 | > 16.6 | > 70 | > 4000 | 240 | – | – | – | – |
| Cc1cc(-c2cc(C(=O)N[C@H]3CC[C@H](C)CC3)c(=O)n(Cc3ccc(F)cc3)n2)ccc1Cl | > 70 | > 444 | > 70 | > 4000 | 9 | – | – | – | – |
| Cc1cc(-c2cc(C(=O)NC34CC5CC(CC(C5)C3)C4)c(=O)n(Cc3ccc(F)cc3)n2)ccc1Cl | > 70 | > 1180 | > 70 | > 4000 | 3.4 | – | – | – | – |
| Cc1ccc(Cn2nc(-c3ccc(Cl)c(C)c3)cc(C(=O)NC34CC5CC(CC(C5)C3)C4)c2=O)cc1 | – | – | – | – | – | – | – | Nd(Insoluble) | Nd(Insoluble) |
| O=C(NC1CCCCCC1)c1cc(-c2ccccc2)nn(Cc2ccc(F)cc2)c1=O | > 70 | 2 | > 70 | 33 | 16 | – | – | – | – |
